Test results published in ChEMBL document CHEMBL4368918, “Structure-Based Design of Inhibitors Selective for Human Proteasome β2c or β2i Subunits” (J Med Chem, 2019).
Activity calls are given as the source filed them. The calls are words filed in the database; no cut-off is given here.

Key:
[1] = target: T1, Proteasome subunit beta type-9 (Homo sapiens, UniProt P28065); test: Inhibition of 20S immunoproteasome beta 1 in human RPMI8226 cell lysates after 1 hr by coomassie brilliant blue staining-based fluorescence assay; format: subcellular, Lysate
T1 sequence (P28065 whole entry): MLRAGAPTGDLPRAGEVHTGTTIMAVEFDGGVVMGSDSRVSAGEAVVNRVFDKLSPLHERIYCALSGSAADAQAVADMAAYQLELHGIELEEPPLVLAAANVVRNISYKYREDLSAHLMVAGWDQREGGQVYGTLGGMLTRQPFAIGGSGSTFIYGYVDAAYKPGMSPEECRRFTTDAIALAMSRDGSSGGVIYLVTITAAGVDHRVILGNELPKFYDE
Summary of the method: (§1)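 Living RPMI-8226 cells were grown in RPMI-1640 with 10% FCS. Cells at (5–8)×10⁵ cells/mL were exposed to inhibitor for 1 h at 37 °C, washed in PBS and lysed on ice for 1 h in digitonin/ATP buffer. Residual activity was read by cocktail-ABP labeling, SDS-PAGE and fluorescence densitometry relative to mock, with Coomassie staining correcting for loading. IC50 came from three independent experiments.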

[2] = target: T2, Proteasome subunit beta type-10 (Homo sapiens, UniProt P40306); test: Inhibition of 20S immunoproteasome beta 2 in human RPMI8226 cell lysates after 1 hr by coomassie brilliant blue staining-based fluorescence assay; format: subcellular, Lysate
T2 sequence (P40306 whole entry): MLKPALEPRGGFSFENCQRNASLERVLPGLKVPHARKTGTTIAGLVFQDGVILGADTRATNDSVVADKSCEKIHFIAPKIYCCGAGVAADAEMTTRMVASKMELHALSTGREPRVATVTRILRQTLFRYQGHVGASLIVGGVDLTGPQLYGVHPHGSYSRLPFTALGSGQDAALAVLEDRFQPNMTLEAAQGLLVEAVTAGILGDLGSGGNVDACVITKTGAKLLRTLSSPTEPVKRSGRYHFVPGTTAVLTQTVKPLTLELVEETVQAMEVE

[3] = target: T2, Proteasome subunit beta type-10; test: Inhibition of 20S immunoproteasome beta 2 (unknown origin) by cell based ABPP assay
Summary of the method: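 Living RPMI-8226 cells, (5–8) ×10^5 cells/mL, exposed to inhibitor 1 h at 37 °C, washed, lysed in digitonin buffer 1 h on ice; residual activity labelled with cocktail ABPs, SDS-PAGE in-gel fluorescence, bands divided by mock, Coomassie staining to correct loading. IC50 from mean of three independent experiments.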

Homo sapiens [4] = organism: Homo sapiens; test: Selectivity ratio of IC50 for 20S constitutive proteasome beta 5 chymotrypsin-like activity in human Raji cell lysates to IC50 for 20S constitutive proteasome beta 2 trypsin-like activity in human Raji cells; format: cell-based
[5] = target: T3, Proteasome subunit beta type-6 (Homo sapiens, UniProt P28072); test: Inhibition of 20S constitutive proteasome beta 1 caspase-like activity in human Raji cell lysates after 1 hr by competitive ABPP assay; format: subcellular, Lysate
T3 sequence (P28072 whole entry): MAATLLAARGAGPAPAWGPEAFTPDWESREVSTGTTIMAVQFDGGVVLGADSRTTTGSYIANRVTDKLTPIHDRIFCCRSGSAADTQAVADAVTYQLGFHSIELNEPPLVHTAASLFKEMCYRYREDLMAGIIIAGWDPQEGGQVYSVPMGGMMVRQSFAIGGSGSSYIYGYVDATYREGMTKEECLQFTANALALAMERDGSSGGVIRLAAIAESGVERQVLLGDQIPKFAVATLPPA
Summary of the method: (§2)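 Raji cells were sonicated in 3 volumes of Tris pH 7.5 lysis buffer containing DTT, MgCl₂, sucrose, 2 mM ATP and 0.05% digitonin. Lysate (5 μg protein, in buffer with 2 mM ATP and glycerol) was preincubated with inhibitor for 1 h at 37 °C, then with a cocktail of three fluorescent ABPs for 1 h. In-gel fluorescence densitometry was normalized to mock. IC50 came from the mean of three experiments.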

Homo sapiens [6] = organism: Homo sapiens; test: Selectivity ratio of IC50 for 20S immunoproteasome beta 1 in human Raji cell lysates to IC50 for 20S constitutive proteasome beta 2 trypsin-like activity in human Raji cells; format: cell-based
Homo sapiens [7] = organism: Homo sapiens; test: Selectivity ratio of IC50 for 20S immunoproteasome beta 2 (unknown origin) to IC50 for 20S constitutive proteasome beta 2 trypsin-like activity (unknown origin)
[8] = target: T4, Proteasome subunit beta type-8 (Homo sapiens, UniProt P28062); test: Inhibition of 20S immunoproteasome beta 5 in human RPMI8226 cell lysates after 1 hr by coomassie brilliant blue staining-based fluorescence assay; format: subcellular, Lysate; summary of the method: as §1
T4 sequence (P28062 whole entry): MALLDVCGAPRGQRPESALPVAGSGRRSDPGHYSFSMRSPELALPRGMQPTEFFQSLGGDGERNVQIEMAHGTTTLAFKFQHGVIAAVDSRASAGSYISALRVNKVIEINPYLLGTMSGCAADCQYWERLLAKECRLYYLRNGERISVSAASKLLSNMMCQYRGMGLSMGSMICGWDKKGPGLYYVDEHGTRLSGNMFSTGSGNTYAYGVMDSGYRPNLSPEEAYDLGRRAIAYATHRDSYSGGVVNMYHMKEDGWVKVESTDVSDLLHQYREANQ

Homo sapiens [9] = organism: Homo sapiens; test: Selectivity ratio of IC50 for 20S constitutive proteasome beta 1 caspase-like activity in human Raji cell lysates to IC50 for 20S constitutive proteasome beta 2 trypsin-like activity in human Raji cells; format: cell-based
[10] = target: T4, Proteasome subunit beta type-8; test: Inhibition of 20S immunoproteasome beta 5 in human Raji cell lysates after 1 hr by competitive ABPP assay; format: subcellular, Lysate
Homo sapiens [11] = organism: Homo sapiens; test: Selectivity ratio of IC50 for 20S immunoproteasome beta 2 in human Raji cell lysates to IC50 for 20S constitutive proteasome beta 2 trypsin-like activity in human Raji cells; format: cell-based
[12] = target: T5, Proteasome Macropain subunit MB1 (Homo sapiens, UniProt P28074); test: Inhibition of 20S constitutive proteasome beta 5 chymotrypsin-like activity in human Raji cell lysates after 1 hr by competitive ABPP assay; format: subcellular, Lysate
T5 sequence (P28074 whole entry): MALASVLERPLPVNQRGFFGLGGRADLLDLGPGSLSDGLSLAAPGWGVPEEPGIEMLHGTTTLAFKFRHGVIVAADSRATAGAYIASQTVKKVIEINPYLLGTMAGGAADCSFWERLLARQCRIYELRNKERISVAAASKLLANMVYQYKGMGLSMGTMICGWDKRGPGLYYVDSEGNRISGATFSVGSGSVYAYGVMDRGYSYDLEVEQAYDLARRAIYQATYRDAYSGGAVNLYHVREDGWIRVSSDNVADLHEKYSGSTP

[13] = target: T1, Proteasome subunit beta type-9; test: Inhibition of 20S immunoproteasome beta 1 in human Raji cell lysates after 1 hr by competitive ABPP assay; format: subcellular, Lysate
Summary of the method: as §2, with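 “h. […]” for “h.”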

[14] = target: T6, Proteasome subunit beta type-7 (Homo sapiens, UniProt Q99436); test: Inhibition of 20S constitutive proteasome beta 2 trypsin-like activity in human RPMI8226 cell lysates after 1 hr by coomassie brilliant blue staining-based fluorescence assay; format: subcellular, Lysate
T6 sequence (Q99436 whole entry): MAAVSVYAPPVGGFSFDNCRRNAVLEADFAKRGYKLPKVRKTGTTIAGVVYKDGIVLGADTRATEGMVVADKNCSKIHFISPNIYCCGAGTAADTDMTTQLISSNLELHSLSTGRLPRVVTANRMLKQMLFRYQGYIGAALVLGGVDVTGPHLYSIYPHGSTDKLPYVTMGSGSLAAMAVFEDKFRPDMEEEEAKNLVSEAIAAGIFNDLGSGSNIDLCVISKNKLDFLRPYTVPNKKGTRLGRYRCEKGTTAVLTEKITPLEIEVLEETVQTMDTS

[15] = target: T5, Proteasome Macropain subunit MB1; test: Inhibition of 20S constitutive proteasome beta 5 chymotrypsin-like activity in human RPMI8226 cell lysates after 1 hr by coomassie brilliant blue staining-based fluorescence assay; format: subcellular, Lysate
Summary of the method: as §1, with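 “Cells” for “Living RPMI-8226 cells were grown in RPMI-1640 with 10% FCS. Cells”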

Homo sapiens [16] = organism: Homo sapiens; test: Selectivity ratio of IC50 for 20S immunoproteasome beta 5 in human Raji cell lysates to IC50 for 20S constitutive proteasome beta 2 trypsin-like activity in human Raji cells; format: cell-based
[17] = target: T2, Proteasome subunit beta type-10; test: Inhibition of 20S immunoproteasome beta 2 in human Raji cell lysates after 1 hr by competitive ABPP assay; format: subcellular, Lysate
[18] = target: T7, Proteasome subunit beta type-10 (Homo sapiens) (UniProt P40306); test: Binding affinity to 20S immunoproteasome beta 2 in human Raji cell lysates at 3 uM by ABPP assay; format: subcellular; details: Lysate
T7 sequence (whole entry): T2 sequence (P40306 whole entry)
Summary of the method: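 Raji lysate (5 μg total protein, Tris pH 7.5, DTT, MgCl₂, glycerol, 2 mM ATP) was labeled with the BODIPY(FL) probe for 1 h at 37 °C. […] The wet gel was scanned at Cy2 settings.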

Activity [18]	Compound	IC50 [1] [µM]	IC50 [2] [µM]	IC50 [3] [µM]	Ratio IC50 (Homo sapiens [4])	IC50 [5] [µM]	Ratio IC50 (Homo sapiens [6])	Ratio IC50 (Homo sapiens [7])	IC50 [8] [µM]	Ratio IC50 (Homo sapiens [9])	IC50 [10] [µM]	Ratio IC50 (Homo sapiens [11])	IC50 [12] [µM]	IC50 [13] [µM]	IC50 [14] [µM]	IC50 [15] [µM]	Ratio IC50 (Homo sapiens [16])	IC50 [17] [µM]
–	COC[C@H](NC(=O)[C@H](CC(C)C)NC(=O)c1cnc(C)s1)C(=O)N[C@H](/C=C/S(C)(=O)=O)Cc1ccc(CN)cc1	> 10	> 10	> 1	590	> 100	> 1300	> 14	> 10	> 1300	57.1	52	45.3	> 100	> 10	> 10	740	4
–	CC(C)C[C@H](NC(=O)[C@H](Cc1ccccc1)N=[N+]=[N-])C(=O)NCC(=O)N[C@H](/C=C/S(C)(=O)=O)Cc1ccc(CN)cc1	> 10	> 10	5.9	276	> 100	> 2200	224	> 10	> 2200	12.7	54	8.6	> 100	> 10	> 10	187	2.5
–	COC1CCC(C[C@H](NC(=O)c2cnc(C)s2)C(=O)N[C@@H](CC(C)C)C(=O)N[C@H](/C=C/S(C)(=O)=O)Cc2ccc(CN)cc2)CC1 (some centres undefined)	> 10	> 10	> 1	> 220	> 100	> 220	> 4	> 10	> 220	> 100	7	> 100	> 100	> 10	> 10	> 220	3.1
–	CC(C)C[C@H](NC(=O)c1cnccn1)C(=O)N[C@@H](CC(C)C)C(=O)N[C@H](/C=C/S(C)(=O)=O)Cc1ccc(CN)cc1	> 10	> 10	6.5	> 600	> 100	> 600	40	> 10	> 600	> 100	17	> 100	> 100	> 10	> 10	> 600	2.9
–	CC(C)C[C@H](NC(=O)[C@H](Cc1ccccc1)N=[N+]=[N-])C(=O)N[C@@H](CO)C(=O)N[C@H](/C=C/S(C)(=O)=O)Cc1ccc(CN)cc1	> 10	> 10	0.525	–	> 100	–	–	> 10	–	2.2	–	1.4	> 100	–	> 10	–	0.23
–	CC(C)C[C@H](NC(=O)[C@H](Cc1ccccc1)N=[N+]=[N-])C(=O)N[C@H](C(=O)N[C@H](/C=C/S(C)(=O)=O)Cc1ccc(CN)cc1)[C@@H](C)O	> 10	> 10	0.33	–	> 100	–	–	> 10	–	2.1	–	0.75	> 100	–	> 10	–	0.11
–	Cc1ncc(C(=O)N[C@@H](CC2CCCCC2)C(=O)N[C@@H](CC(C)C)C(=O)N[C@H](/C=C/S(C)(=O)=O)Cc2ccc(CN)cc2)s1	> 10	> 10	0.54	> 1500	> 100	> 1500	30	> 10	> 1500	> 100	6	> 100	> 100	> 10	> 10	> 1500	0.42
–	COc1ccc(C[C@H](NC(=O)[C@H](C)NC(=O)CN2CCOCC2)C(=O)N[C@@H](C[C@H]2CCCc3ccccc32)C(=O)[C@@]2(C)CO2)cc1	–	–	–	–	> 100	–	–	–	–	> 100	–	> 100	> 100	–	–	–	–
Active	CC1=CC(C)=N/C1=C(/CCCCc1cn(CCOc2ccc(C[C@H](NC(=O)[C@H](C)NC(=O)CN3CCOCC3)C(=O)N[C@@H](CC3CCCC4CCCCC43)C(=O)[C@@]3(C)CO3)cc2)nn1)c1c(C)cc(C)n1B(F)F (some centres undefined)	–	–	–	–	–	–	–	–	–	–	–	–	–	–	–	–	–
–	COc1ccc(C[C@H](NC(=O)[C@H](C)NC(=O)CN2CCOCC2)C(=O)N[C@@H](C[C@@H]2CCCc3ccccc32)C(=O)[C@@]2(C)CO2)cc1	–	–	–	–	> 100	–	–	–	–	> 100	–	> 100	> 100	–	–	–	–
